ChEMBL document CHEMBL3393023, “Benzimidazole-containing HCV NS5A inhibitors: effect of 4-substituted pyrrolidines in balancing genotype 1a and 1b potency” (Bioorg Med Chem Lett, 2015)

What was measured:
[1] = test system: Hepatitis C virus; test: Antiviral activity against Hepatitis C virus genotype 1b infected in human Huh-5.2 cells assessed as decrease in HCV replicon RNA replication after 4 days by luciferase assay; type: functional, cell-based, Hepacivirus hominis; settings: Huh-5-2, 96 h
[2] = test system: Hepatitis C virus; test: Antiviral activity against Hepatitis C virus genotype 1a infected in W11.8 cells assessed as decrease in NS5A expression in replicon cell after 4 days by luminescence based ELISA; type: functional, Hepacivirus hominis; settings: subtype 1a, W11.8, 96 h
[3] = Cytotoxicity against human Huh7ET cells by [3H]-thymidine incorporation assay; type: cell-based; settings: Huh7ET cells (Huh-7)
Method in brief: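 Huh-7 ET cells were exposed to 12 test-compound concentrations, each in duplicate. Viability was read by [3H]-thymidine incorporation and CC50 was derived from the curve. A run was accepted only when the positive-control CC50 fell within 40% of its mean value.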

EC50 [1] [nM] | EC50 [2] [nM] | Compound | CC50 [3] [nM]
0.011 | 0.03 | COC(=O)N[C@H](C(=O)N1CC(C)(C)C[C@H]1c1nc2cc(-c3ccc(-c4ccc5[nH]c([C@@H]6CC(C)(C)CN6C(=O)[C@@H](NC(=O)OC)C(C)C)nc5c4)cc3)ccc2[nH]1)C(C)C | > 20000
0.019 | 0.085 | CC[C@H]1C[C@@H](c2nc3cc(-c4ccc(-c5ccc6[nH]c([C@@H]7C[C@H](CC)CN7C(=O)[C@@H](NC(=O)OC)C(C)C)nc6c5)cc4)ccc3[nH]2)N(C(=O)[C@@H](NC(=O)OC)C(C)C)C1 | > 20000
0.013 | 0.36 | COC(=O)N[C@H](C(=O)N1CCC[C@H]1c1nc2cc(-c3ccc(-c4ccc5nc([C@@H]6CCCN6C(=O)[C@@H](NC(=O)OC)C(C)C)[nH]c5c4)cc3OC)ccc2[nH]1)C(C)C | 6000
0.024 | 18 | COC(=O)N[C@H](C(=O)N1CCC[C@H]1c1nc2ccc(C#CC#Cc3ccc4nc([C@@H]5CCCN5C(=O)[C@@H](NC(=O)OC)C(C)C)[nH]c4c3)cc2[nH]1)C(C)C | 13000
26 | > 2000 | COC(=O)N[C@H](C(=O)N1CCC[C@H]1c1nc2ccc(-c3ccc4nc([C@@H]5CCCN5C(=O)[C@@H](NC(=O)OC)C(C)C)[nH]c4c3)cc2[nH]1)C(C)C | > 20000
0.012 | 0.84 | COC(=O)N[C@H](C(=O)N1CCC[C@H]1c1nc2cc(-c3ccc(-c4ccc5[nH]c([C@@H]6CCCN6C(=O)[C@@H](NC(=O)OC)C(C)C)nc5c4)c(F)c3)ccc2[nH]1)C(C)C | 6000
0.076 | 688 | COC(=O)N[C@H](C(=O)N1CCC[C@H]1c1nc2cc(CCc3ccc4[nH]c([C@@H]5CCCN5C(=O)[C@@H](NC(=O)OC)C(C)C)nc4c3)ccc2[nH]1)C(C)C | > 20000
0.024 | 0.018 | COC(=O)N[C@H](C(=O)N1C[C@@H](C)C[C@H]1c1nc2cc(C#CC#Cc3ccc4[nH]c([C@@H]5C[C@H](C)CN5C(=O)[C@@H](NC(=O)OC)C(C)C)nc4c3)ccc2[nH]1)C(C)C | 
0.034 | 1.22 | COC(=O)N[C@H](C(=O)N1C[C@H](OC)C[C@H]1c1nc2cc(-c3ccc(-c4ccc5[nH]c([C@@H]6C[C@@H](OC)CN6C(=O)[C@@H](NC(=O)OC)C(C)C)nc5c4)cc3)ccc2[nH]1)C(C)C | 6000
0.006 | 0.84 | COC(=O)N[C@H](C(=O)N1CCC[C@H]1c1nc2cc(-c3ccc(-c4ccc5[nH]c([C@@H]6CCCN6C(=O)[C@@H](NC(=O)OC)C(C)C)nc5c4)c(C)c3)ccc2[nH]1)C(C)C | 3000
0.082 | 4.9 | COC(=O)N[C@H](C(=O)N1C[C@@H](F)C[C@H]1c1nc2cc(-c3ccc(-c4ccc5[nH]c([C@@H]6C[C@H](F)CN6C(=O)[C@@H](NC(=O)OC)C(C)C)nc5c4)cc3)ccc2[nH]1)C(C)C | 11000
0.004 | 0.5 | COC(=O)N[C@H](C(=O)N1CC(F)(F)C[C@H]1c1nc2cc(-c3ccc(-c4ccc5[nH]c([C@@H]6CC(F)(F)CN6C(=O)[C@@H](NC(=O)OC)C(C)C)nc5c4)cc3)ccc2[nH]1)C(C)C | 13000
0.007 | 0.028 | COC(=O)N[C@H](C(=O)N1C[C@H](C)C[C@H]1c1nc2cc(-c3ccc(-c4ccc5[nH]c([C@@H]6C[C@@H](C)CN6C(=O)[C@@H](NC(=O)OC)C(C)C)nc5c4)cc3)ccc2[nH]1)C(C)C | 14000
0.018 | 1.1 | COC(=O)N[C@H](C(=O)N1C[C@H](F)C[C@H]1c1nc2cc(-c3ccc(-c4ccc5[nH]c([C@@H]6C[C@@H](F)CN6C(=O)[C@@H](NC(=O)OC)C(C)C)nc5c4)cc3)ccc2[nH]1)C(C)C | 14000
20 | 378 | COC(=O)N[C@H](C(=O)N1CCC[C@H]1c1nc2cc(-c3cccc(-c4ccc5[nH]c([C@@H]6CCCN6C(=O)[C@@H](NC(=O)OC)C(C)C)nc5c4)c3)ccc2[nH]1)C(C)C | 6000
0.031 | 0.053 | COC(=O)N[C@H](C(=O)N1C[C@@H](OC)C[C@H]1c1nc2cc(-c3ccc(-c4ccc5[nH]c([C@@H]6C[C@H](OC)CN6C(=O)[C@@H](NC(=O)OC)C(C)C)nc5c4)cc3)ccc2[nH]1)C(C)C | > 20000
0.006 | 0.9 | COC(=O)N[C@H](C(=O)N1CCC[C@H]1c1nc2cc(-c3cc(C)c(-c4ccc5[nH]c([C@@H]6CCCN6C(=O)[C@@H](NC(=O)OC)C(C)C)nc5c4)cc3C)ccc2[nH]1)C(C)C | 5000
0.01 | 0.94 | COC(=O)N[C@H](C(=O)N1CCC[C@H]1c1nc2ccc(-c3ccc(-c4ccc5nc([C@@H]6CCCN6C(=O)[C@@H](NC(=O)OC)C(C)C)[nH]c5c4)s3)cc2[nH]1)C(C)C | 6000
0.1 | 15 | COC(=O)N[C@H](C(=O)N1C[C@H](O)C[C@H]1c1nc2cc(-c3ccc(-c4ccc5[nH]c([C@@H]6C[C@@H](O)CN6C(=O)[C@@H](NC(=O)OC)C(C)C)nc5c4)cc3)ccc2[nH]1)C(C)C | > 20000
0.037 | 0.026 | COC(=O)N[C@H](C(=O)N1C[C@@H](C)C[C@H]1c1nc2cc(-c3ccc(-c4ccc5[nH]c([C@@H]6C[C@H](C)CN6C(=O)[C@@H](NC(=O)OC)C(C)C)nc5c4)cc3)ccc2[nH]1)C(C)C | > 20000
0.013 | 0.139 | COC(=O)N[C@H](C(=O)N1CCC[C@H]1c1ncc(-c2ccc(-c3ccc(-c4ccc5nc([C@@H]6CCCN6C(=O)[C@@H](NC(=O)OC)C(C)C)[nH]c5c4)cc3)cc2)[nH]1)C(C)C | 
0.012 | 0.55 | COC(=O)N[C@H](C(=O)N1CCC[C@H]1c1nc2ccc(-c3ccc(-c4ccc5nc([C@@H]6CCCN6C(=O)[C@@H](NC(=O)OC)C(C)C)[nH]c5c4)cc3)cc2[nH]1)C(C)C | 6000
0.022 | 28 | COC(=O)N[C@H](C(=O)N1CCC[C@H]1c1nc2ccc(C#Cc3ccc4nc([C@@H]5CCCN5C(=O)[C@@H](NC(=O)OC)C(C)C)[nH]c4c3)cc2[nH]1)C(C)C | > 20000
0.01 | 2.9 | COC(=O)N[C@H](C(=O)N1CCC[C@H]1c1nc2cc(-c3ccc(-c4ccc5[nH]c([C@@H]6CCCN6C(=O)[C@@H](NC(=O)OC)C(C)C)nc5c4)c(C)c3C)ccc2[nH]1)C(C)C | 7000
0.005 | 0.03 | COC(=O)N[C@H](C(=O)N1C[C@@H](C(F)(F)F)C[C@H]1c1nc2cc(-c3ccc(-c4ccc5[nH]c([C@@H]6C[C@H](C(F)(F)F)CN6C(=O)[C@@H](NC(=O)OC)C(C)C)nc5c4)cc3)ccc2[nH]1)C(C)C | 13000
